We go through nine molecules from publication PMC9470386 (Plant Direct, 2022).

Data set [1] deals with T1, AtDLK2 wt (Arabidopsis thaliana, UniProt F4J6L0).
T1 sequence (F4J6L0 1-273): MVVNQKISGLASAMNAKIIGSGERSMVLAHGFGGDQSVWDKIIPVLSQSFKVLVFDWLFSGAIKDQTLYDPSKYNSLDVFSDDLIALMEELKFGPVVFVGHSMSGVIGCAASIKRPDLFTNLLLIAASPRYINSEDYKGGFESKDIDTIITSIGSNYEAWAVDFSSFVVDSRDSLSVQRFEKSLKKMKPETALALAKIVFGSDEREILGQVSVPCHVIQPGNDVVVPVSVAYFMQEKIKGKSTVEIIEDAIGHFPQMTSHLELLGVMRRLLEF
Briefly: Differential scanning fluorimetry, AtDLK2 wt. Type of data set: binding. (In DSF a fluorescence change marks the thermal transition of the protein.)

The target in another data set is T2, AtDLK2 F167L (Arabidopsis thaliana, UniProt F4J6L0, F167L).
T2 sequence (F4J6L0 1-273 F167L): T1 sequence (F4J6L0 1-273) with F167L
Briefly: Differential scanning fluorimetry, AtDLK2 F167L. Format: binding. Put shortly: (§1)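 Recombinant protein was expressed in E. coli BL21(DE3), GST-affinity captured, tag removed by on-column HRV3 protease, then size-exclusion purified. DSF used 10 μg protein with rac-GR24 and 3× (final) Sypro Orange in 20 mM TRIS-HCl, 30 mM NaCl, 1 mM TCEP-HCl, pH 7.7. Heating ran 25–95°C at 1°C per minute, in triplicate, and was read from the denaturation curve and its derivative.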

Data set [2] has as its target T3, AtDLK2 F167A (Arabidopsis thaliana, UniProt F4J6L0, F167A).
T3 sequence (F4J6L0 1-273 F167A): T1 sequence (F4J6L0 1-273) with F167A
Briefly: Differential scanning fluorimetry, AtDLK2 F167A. Format: binding. In outline: as §1

The target in data set [3] is T4, AtD14 (Arabidopsis thaliana, UniProt Q9SQR3).
T4 sequence (Q9SQR3 1-267): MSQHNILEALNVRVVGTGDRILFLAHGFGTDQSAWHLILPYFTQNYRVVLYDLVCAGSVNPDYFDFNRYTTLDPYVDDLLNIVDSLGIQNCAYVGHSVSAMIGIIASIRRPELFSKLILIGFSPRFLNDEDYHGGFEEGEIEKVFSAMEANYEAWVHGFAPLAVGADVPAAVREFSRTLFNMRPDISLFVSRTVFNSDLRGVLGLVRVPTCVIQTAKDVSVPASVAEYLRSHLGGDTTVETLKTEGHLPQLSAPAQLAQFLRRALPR
Briefly: Differential scanning fluorimetry, AtD14. Format: binding. Put shortly: as §1

Data set [4] concerns the target T4, AtD14. Conditions: substrate rac‐GR24; ref Zhao et al., 2013; cited from earlier work.
Data set [5] addresses T4, AtD14. Briefly: Inhibition of AtD14 enzymatic activity on pNP acetate. Type of data set: biochemical. Conditions: for inhibition of the enzymatic activity of AtD14 (in words): pNP acetate as substrate.
In data set [6] the target is T5, AtKAI2 (Arabidopsis thaliana, UniProt Q9SZU7).
T5 sequence (Q9SZU7 1-270): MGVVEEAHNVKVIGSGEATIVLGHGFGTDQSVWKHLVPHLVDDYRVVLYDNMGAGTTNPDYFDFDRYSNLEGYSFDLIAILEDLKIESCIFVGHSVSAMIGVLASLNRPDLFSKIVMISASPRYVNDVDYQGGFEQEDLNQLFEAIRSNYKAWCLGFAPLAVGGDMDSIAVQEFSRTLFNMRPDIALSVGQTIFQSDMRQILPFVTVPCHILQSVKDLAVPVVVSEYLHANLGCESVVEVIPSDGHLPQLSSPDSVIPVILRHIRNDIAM
Briefly: Inhibition of AtKAI2 enzymatic activity on pNP acetate. Format: biochemical. Conditions: for inhibition of the enzymatic activity of AtKAI2 (in words): pNP acetate as substrate.

Data set [7] relates to AtDLK2 wt. Briefly: Michaelis–Menten kinetics on para‐nitrophenyl acetate, AtDLK2 wt. Type of data set: biochemical, Arabidopsis thaliana. Conditions: substrate pNP acetate.
The target in data set [8] is T3, AtDLK2 F167A. Briefly: Michaelis–Menten kinetics on para‐nitrophenyl acetate, AtDLK2 F167A. Format: biochemical. The conditions noted are these: substrate pNP acetate.
In data set [9] the target is T5, AtKAI2. Briefly: Michaelis–Menten kinetics on para‐nitrophenyl acetate, AtKAI2. Conditions: substrate pNP acetate. Format: biochemical.
Data set [10] addresses T6, AtDLK2 (Arabidopsis thaliana, UniProt F4J6L0).
T6 sequence (F4J6L0 1-273): T1 sequence (F4J6L0 1-273)
The conditions noted are these: ref Végh et al., 2017; cited from earlier work.

Data set [11] concerns the target T6, AtDLK2. The conditions noted are these: at high concentrations; ref Végh et al., 2017; cited from earlier work.
Substrate in data set [12]: CC(=O)Oc1ccc([N+](=O)[O-])cc1
Briefly: Michaelis–Menten kinetics on para‐nitrophenyl acetate, AtDLK2 wt. Type of data set: biochemical, Arabidopsis thaliana. The conditions noted are these: other: AtDLK2 wt, substrate pNP acetate; pH 7.0.

Substrate in data set [13]: CC(=O)Oc1ccc([N+](=O)[O-])cc1
Briefly: Michaelis–Menten kinetics on para‐nitrophenyl acetate, AtDLK2 F167L. Type of data set: biochemical, Arabidopsis thaliana. Conditions: other: AtDLK2 F167L, substrate pNP acetate; pH 7.0.

Substrate in data set [14]: CC(=O)Oc1ccc([N+](=O)[O-])cc1
Briefly: Michaelis–Menten kinetics on para‐nitrophenyl acetate, AtDLK2 F167A. Format: biochemical, Arabidopsis thaliana. Conditions: other: AtDLK2 F167A, substrate pNP acetate; pH 7.0.

Substrate in data set [15]: CC(=O)Oc1ccc([N+](=O)[O-])cc1
Briefly: Michaelis–Menten kinetics on para‐nitrophenyl acetate, AtKAI2. Type of data set: biochemical, Arabidopsis thaliana. Conditions: other: AtKAI2, substrate pNP acetate; pH 7.0.

Substrate in data set [16]: CC(=O)Oc1ccc([N+](=O)[O-])cc1
Briefly: Michaelis–Menten kinetics on para‐nitrophenyl acetate, AtD14. Type of data set: biochemical, Arabidopsis thaliana. The conditions noted are these: other: AtD14, substrate pNP acetate; pH 7.0.

[17] abbreviates: 100 μM concentration of 1, pNP acetate as substrate.

Positions count from the first letter of the chain named. Numbers in names are those of the source. Entries after “also recorded” stand apart in the source; their conditions may differ.

Turning to `CC1=C[C@H](O/C=C2/C(=O)O[C@@H]3c4ccccc4C[C@H]23)OC1=O` (racemic) [rac‐GR24], the “rac‐GR24‐induced destabilization in DSF” value is reported as “no or marginal” at AtDLK2 wt [1], “no or marginal” on AtDLK2 F167L, “no or marginal” at AtDLK2 F167A [2] and “clearly destabilize” at AtD14 [3]. For the same molecule, the “turnover rate of AtD14” value at AtD14 [4] was 1 molecule/3 min.

As to `CC1(c2ccccc2)CC(C)(C)N2C(=O)C(=O)c3cccc1c32` (stereo not shown) [Compound 1, 4,4,6‐Trimethyl‐6‐phenyl‐5,6‐dihydro‐4H‐pyrrolo[3,2,1‐ij]quinoline‐1,2‐dione], the “retained activity of AtD14” value on AtD14 [5] (setting [17]) was 84%. The “decrease of AtD14's enzymatic activity” value on AtD14 [5] (1 at concentrations of 12.5 μM or higher) was “slight decrease”. Also, the “inhibition of the enzymatic activity of AtD14 (in words)” value against AtD14 [5] was “only marginally inhibits”; against AtD14 [5] (listed as compound 1) it was “only marginally decreasing”. Further, the “retained activity of AtKAI2” value at AtKAI2 [6] (setting [17]) is recorded as 95%. Further, the “decrease of AtKAI2's activity” value on AtKAI2 [6] (1 at concentrations of 50 μM or higher) was “marginal decrease”. Further, the results for the “inhibition of the enzymatic activity of AtKAI2 (in words)” value against AtKAI2 [6] and against AtKAI2 [6] (listed as compound 1) were “only marginally inhibits” and “only marginally decreasing”, respectively.

Turning to `CC(=O)Oc1ccc([N+](=O)[O-])cc1` [pNP acetate, para‐nitrophenyl acetate], in the data set on AtDLK2 wt [7], the “catalytic efficiency of AtDLK2 relative to AtD14” value turned out to be 625 times higher and the “catalytic efficiency of AtDLK2 relative to AtKAI2” value stood at 6.7 times higher. The “turnover number (kcat)” value at AtDLK2 F167A [8] is recorded as 67 molecules per second. Moreover, on AtKAI2 [9], the “catalytic efficiency of AtKAI2 relative to AtD14” value is 94 times higher.

Consider (−)‐5‐deoxystrigol, for which, at AtDLK2 [10], the “hydrolytic activity of AtDLK2 (in words)” value is on record as “moderate hydrolytic activity; also recorded: poor but detectable hydrolytic activity”. Besides, the “reaction of AtDLK2 in DSF experiments (in words)” value at AtDLK2 [11] is listed as “able to react”.

B1: AtDLK2 wt (Arabidopsis thaliana) (protein)
chain: T1 sequence (F4J6L0 1-273)
Usually kcat stands for the number of substrate molecules converted per active site and unit of time at saturation. In general, kcat/Km refers to the turnover number divided by the Michaelis constant. B1: in [12], the Km is reported as 2.58 ± 0.10 × 10^−4 M, the kcat was 26.6 ± 0.7 s⁻¹ and the specificity constant (kcat/Km) turned out to be 103000 ± 4000 M⁻¹ s⁻¹.

B2: AtDLK2 F167L (Arabidopsis thaliana; F167L) (protein)
chain: T1 sequence (F4J6L0 1-273) with F167L
Consider B2, for which, in data set [13], the Km is given as 2.53 ± 0.16 × 10^−4 M, the kcat was found to be 69.8 ± 1.5 s⁻¹ and the kcat/Km was 276000 ± 17000 M⁻¹ s⁻¹.

B3: AtDLK2 F167A (Arabidopsis thaliana; F167A) (protein)
chain: T1 sequence (F4J6L0 1-273) with F167A
B3: in data set [14], the Km was 2.78 ± 0.08 × 10^−4 M, the kcat turned out to be 66.9 ± 0.6 s⁻¹ and the kcat/Km worked out at 241000 ± 7000 M⁻¹ s⁻¹.

B4: AtKAI2 (Arabidopsis thaliana) (protein)
chain: T5 sequence (Q9SZU7 1-270)
Regarding B4, in [15], the Km is 1.56 ± 0.06 × 10^−3 M, the kcat turned out to be 23.6 ± 0.6 s⁻¹ and the kcat/Km was determined as 15100 ± 600 M⁻¹ s⁻¹.

B5: AtD14 (Arabidopsis thaliana) (protein)
chain: T4 sequence (Q9SQR3 1-267)
As for B5, in data set [16], the Km was 2.00 ± 0.16 × 10^−2 M, the kcat was 3.2 ± 0.06 s⁻¹ and the kcat/Km was 160 ± 12 M⁻¹ s⁻¹.
